# IDH1 mut inh: inhibitors of IDH1 R132H reductase, primary screen, biochemical, plate reader, single point. Isocitrate dehydrogenase [NADP] cytoplasmic (Homo sapiens), O75874. diaphorase/resazurin fluorescence, 60 min. inhibition, % at 10 µM. actives 0.18% (n = 70,000). AID 624101, 2012; in the data active = inhibition above about 34%;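 also: 0% = DMSO and 100% = no enzyme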
# GASC1 inh: inhibitors of GASC-1 (KDM4C) histone demethylase, primary screen, biochemical, single concentration HTS; actives 0.15% (n = 96,000); AID 720574, 2013; inhibition, % at 12.5 µM; GST-KDM4C 2-372, H3K9me3 peptide, LANCE TR-FRET; Lysine-specific demethylase 4C (Homo sapiens), Q9H3R0;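 active = mean replicate inhibition above about 25%, with at least 55% of replicates also reaching it, limit read from the data, passing the limit was not always enough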
# Target sequence (Q9H3R0 2-372 limits assumed): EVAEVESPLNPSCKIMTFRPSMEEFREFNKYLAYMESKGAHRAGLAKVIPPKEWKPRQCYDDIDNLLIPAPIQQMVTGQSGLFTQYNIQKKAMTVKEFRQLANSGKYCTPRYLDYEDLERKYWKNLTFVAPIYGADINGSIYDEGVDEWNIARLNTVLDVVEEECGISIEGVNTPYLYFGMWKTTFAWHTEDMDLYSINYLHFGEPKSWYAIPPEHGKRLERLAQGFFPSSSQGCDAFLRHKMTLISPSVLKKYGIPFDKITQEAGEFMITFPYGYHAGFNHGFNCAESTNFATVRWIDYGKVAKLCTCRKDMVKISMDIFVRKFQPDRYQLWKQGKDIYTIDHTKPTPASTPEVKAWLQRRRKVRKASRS
#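 System – N-terminal GST-fused human GASC-1 (KDM4C) fragment, residues 2-372 · Input – enzyme final amount 10 nM · Technique – LANCE TR-FRET, Eu antibody, ULight-streptavidin, EDTA, ex 340 nm, em 618/671 nm · Medium – HEPES buffer, pH 7.5, plus ascorbate · Incubation – enzyme reaction 30 min, then detection 60 min, both room temperature · Reagent – H3K9me3 peptide with Fe(II)/2OG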
# Pf Dd2 growth: P. falciparum Dd2 growth inhibitors, primary screen, SYBR Green fluorescence, single dose replicates. 72 h; stronger effect = lower value. activity change, % at 10 µM. actives 2.3% (n = 94,000); in the data active = activity change below about -80%
# * marks the source's active call; other numbers are inactive results; . = no result shown; ! = not active in a repeat. Shown is part of a subset that was picked to be rich in hits.
SMILES,IDH1 mut inh,GASC1 inh,Pf Dd2 growth
C[C@H](C(=O)N(C)C[C@H]1OCc2ccccc2-c2c(n(C)c3ccccc23)C(=O)N([C@H](C)CO)C[C@@H]1C)c1ccccc1,.,1,-51
C[C@H]1CCCCO[C@@H](CN(C)Cc2ccc(Cl)c(Cl)c2)[C@@H](C)CN([C@@H](C)CO)C(=O)c2cc(NC(=O)Nc3ccc(C(F)(F)F)cc3)ccc2O1,.,9,-78
C[C@@H]1CCCCO[C@@H](CN(C)CC2CCCCC2)[C@H](C)CN([C@H](C)CO)C(=O)c2cc(NC(=O)Nc3ccc4c(c3)OCO4)ccc2O1,-1,-1,-81*
O=C(C[C@H]1C[C@H]2c3cc(NC(=O)NC4CCCC4)ccc3O[C@H]2[C@H](CO)O1)NCC1CC1,0,-5,0
C[C@H](CO)N1C[C@H](C)[C@@H](CN(C)C(=O)c2ccncc2)Oc2ncc(-c3ccc(F)cc3)cc2C1=O,0,1,-12
C[C@H](CO)N1C[C@H](C)[C@H](CN(C)Cc2cncnc2)Oc2cc(/C=C/c3ccccc3)ccc2S1(=O)=O,0,-5,-45
O=C(Nc1ccc2c(c1)OCO2)N[C@@H]1C=C[C@H](CC(=O)N2CCN(c3ccccc3)CC2)O[C@@H]1CO,.,0,17
C[C@H](CO)N1C[C@H](C)[C@H](CN(C)C(=O)Cc2ccccc2)OCCCC[C@H](C)Oc2ccc(NC(=O)Nc3ccc(F)cc3)cc2C1=O,-1,-1,50
O=C(C1CCCC1)N1C[C@@H]2N[C@H](C1)C2c1ccc(-c2ccncc2)cc1 (stereo not given in full),.,1,-1
CN(C)CC(=O)N[C@@H]1CC[C@H](CCNS(=O)(=O)c2ccccc2)O[C@H]1CO,0,3,2
C[C@@H]1CN([C@@H](C)CO)C(=O)Cc2cc(NC(=O)c3ccncc3)ccc2O[C@@H]1CN(C)Cc1ccc(C(=O)Nc2ccccc2N)cc1,0,-1,-85*
C/C=C/c1ccc2c(c1)O[C@@H](CN(C)C(=O)CN(C)C)[C@@H](C)CN([C@@H](C)CO)S2(=O)=O,0,6,-38
CCCNC(=O)N(C)C[C@H]1Oc2ncc(C3=CCCC3)cc2C(=O)N([C@@H](C)CO)C[C@@H]1C,.,3,7
CC(C)CC#Cc1ccc([C@@H]2[C@@H](CO)N3CCCCN(S(=O)(=O)c4ccc(F)cc4)C[C@H]23)cc1,.,-2,-67
C[C@H](CO)N1C[C@H](C)[C@@H](CN(C)C(=O)c2ccccc2F)Oc2ncc(C#Cc3ccncc3)cc2C1=O,1,-2,5
O=C(C[C@H]1C=C[C@@H](NS(=O)(=O)c2ccccc2)[C@@H](CO)O1)N1CCC(Cc2ccccc2)CC1,.,1,15
C[C@@H]1CN([C@@H](C)CO)C(=O)c2ccccc2-c2ccccc2CO[C@H]1CN(C)C(=O)Nc1cccc(Cl)c1Cl,.,1,-95*
CCC(=O)N1CC2(CN(C(=O)Cc3ccccc3)C2)c2c(n(C)c3cc(OC)ccc23)[C@@H]1CO,.,0,-37
C[C@@H]1CN([C@@H](C)CO)C(=O)c2cccc(NC(=O)Nc3ccc4c(c3)OCO4)c2O[C@H]1CN(C)Cc1ccc(C(=O)Nc2ccccc2N)cc1,.,2,-85*
COc1ccc(S(=O)(=O)N(C)C[C@H]2OCCCC[C@@H](C)Oc3ccc(NS(=O)(=O)c4ccc(Cl)cc4)cc3C(=O)N([C@H](C)CO)C[C@H]2C)cc1,1,0,-90*
Cc1ccccc1-c1ccc(C2[C@@H]3CN(Cc4ccc5c(c4)OCO5)C[C@H]2N3)cc1 (stereo not given in full),.,2,-7
COc1cccc(NC(=O)N2CC[C@@H]3[C@H]2c2cc(-c4cccc(OC)c4)ccc2N(C)[C@H]3CO)c1,.,-3,-27
Cc1noc(C)c1NC(=O)N[C@H]1CC[C@@H](CCNC(=O)C2CCCCC2)O[C@@H]1CO,0,2,-1
C[C@@H]1CN([C@@H](C)CO)S(=O)(=O)c2ccc(C#Cc3ccccc3)cc2O[C@H]1CN(C)C(=O)C1CC1,2,-1,-89*
C[C@@H]1CN([C@H](C)CO)C(=O)Cc2cc(NS(=O)(=O)c3ccc(Cl)cc3)ccc2O[C@H]1CN(C)S(=O)(=O)c1ccc(Cl)cc1,-1,-4,-21
CN(C)CC#Cc1ccc([C@@H]2[C@@H](CO)N3CCCCN(S(=O)(=O)c4ccccc4)C[C@@H]23)cc1,.,32*,9
CN1[C@@H]2c3ccc(-c4ccccc4)c(=O)n3C[C@@H]2[C@@H](CO)[C@@H]1C(=O)N1CCc2ccccc2C1,.,2,.
